Reference: ChEMBL document CHEMBL1144351, “Synthesis, structure-activity relationship, and receptor pharmacology of a new series of quinoline derivatives acting as selective, noncompetitive mGlu1 antagonists” (J Med Chem, 2005)

Tests used:
[1] = target: Metabotropic glutamate receptor 1 (Homo sapiens, UniProt Q13255); assay: Inhibitory concentration against human metabotropic glutamate receptor
Summary of the method: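 Human mGlu1a receptor stably expressed in L929sA cells grown in GlutaMAX1 medium with 10% heat-inactivated dialyzed fetal calf serum, streptomycin and penicillin. Antagonism of receptor activation was read as intracellular Ca2+ response on a fluorometric imaging plate reader. IC50 is the mean of two or three independent experiments.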

[2] = target: Metabotropic glutamate receptor 1 (Rattus norvegicus, UniProt P23385); assay: Inhibitory concentration against rat metabotropic glutamate receptor 1
Sequence of Metabotropic glutamate receptor 1 (Rattus norvegicus, UniProt P23385) (P23385 whole entry): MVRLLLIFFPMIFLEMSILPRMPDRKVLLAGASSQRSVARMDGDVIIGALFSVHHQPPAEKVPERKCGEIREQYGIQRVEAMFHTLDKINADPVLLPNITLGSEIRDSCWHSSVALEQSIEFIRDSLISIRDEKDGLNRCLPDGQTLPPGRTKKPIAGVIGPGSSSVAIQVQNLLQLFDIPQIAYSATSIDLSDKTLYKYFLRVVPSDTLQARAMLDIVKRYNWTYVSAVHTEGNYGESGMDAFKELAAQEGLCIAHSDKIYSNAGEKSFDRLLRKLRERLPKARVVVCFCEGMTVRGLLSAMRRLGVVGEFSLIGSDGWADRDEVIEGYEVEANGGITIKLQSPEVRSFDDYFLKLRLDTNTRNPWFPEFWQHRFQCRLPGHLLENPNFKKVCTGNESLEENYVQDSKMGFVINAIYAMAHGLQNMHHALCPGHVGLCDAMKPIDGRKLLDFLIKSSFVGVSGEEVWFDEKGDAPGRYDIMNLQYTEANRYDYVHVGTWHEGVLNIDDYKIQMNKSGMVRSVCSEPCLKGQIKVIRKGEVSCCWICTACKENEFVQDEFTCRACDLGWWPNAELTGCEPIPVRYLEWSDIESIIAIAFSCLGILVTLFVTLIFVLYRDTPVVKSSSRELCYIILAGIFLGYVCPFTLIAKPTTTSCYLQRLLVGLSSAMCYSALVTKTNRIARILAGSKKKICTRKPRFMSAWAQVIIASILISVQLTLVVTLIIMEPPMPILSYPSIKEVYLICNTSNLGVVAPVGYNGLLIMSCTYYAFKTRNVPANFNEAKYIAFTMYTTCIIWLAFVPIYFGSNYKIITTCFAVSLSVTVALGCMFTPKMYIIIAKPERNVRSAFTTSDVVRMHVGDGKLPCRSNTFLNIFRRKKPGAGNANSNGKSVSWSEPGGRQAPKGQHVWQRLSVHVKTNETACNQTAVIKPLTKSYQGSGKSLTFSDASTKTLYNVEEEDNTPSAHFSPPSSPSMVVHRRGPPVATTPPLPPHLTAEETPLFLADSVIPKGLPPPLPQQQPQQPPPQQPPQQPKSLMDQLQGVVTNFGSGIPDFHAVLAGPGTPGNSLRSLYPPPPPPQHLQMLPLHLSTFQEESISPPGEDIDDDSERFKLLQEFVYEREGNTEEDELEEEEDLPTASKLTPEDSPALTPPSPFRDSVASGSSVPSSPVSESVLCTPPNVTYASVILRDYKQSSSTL
Summary of the method: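 Rat mGlu1a stably expressed in CHO-dhfr- cells grown in DMEM/GlutaMAX1 with 10% heat-inactivated dialyzed fetal calf serum, 0.4 mM L-proline and antibiotics. Inhibition of receptor activation was measured as intracellular Ca2+ rise on a fluorometric imaging plate reader. IC50 is the mean of two or three independent experiments.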

[3] = Half life in rat after the single intravenous administration at 2.5 mg/kg; assay type: ADME, organism-based; parameters: dose 2.5 mg/kg, route intravenous; conditions: in vivo
Summary of the method: (§1)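 Rats received a single intravenous 2.5 mg/kg dose. Plasma kinetics were followed to derive elimination half-life and total plasma clearance.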

[4] = Total plasma clearance in rat after the single intravenous administration at 2.5 mg/kg; assay type: ADME, organism-based; parameters: dose 2.5 mg/kg, route intravenous; summary of the method: as §1

Sequence of Metabotropic glutamate receptor 1 (Homo sapiens, UniProt Q13255) (Q13255 whole entry): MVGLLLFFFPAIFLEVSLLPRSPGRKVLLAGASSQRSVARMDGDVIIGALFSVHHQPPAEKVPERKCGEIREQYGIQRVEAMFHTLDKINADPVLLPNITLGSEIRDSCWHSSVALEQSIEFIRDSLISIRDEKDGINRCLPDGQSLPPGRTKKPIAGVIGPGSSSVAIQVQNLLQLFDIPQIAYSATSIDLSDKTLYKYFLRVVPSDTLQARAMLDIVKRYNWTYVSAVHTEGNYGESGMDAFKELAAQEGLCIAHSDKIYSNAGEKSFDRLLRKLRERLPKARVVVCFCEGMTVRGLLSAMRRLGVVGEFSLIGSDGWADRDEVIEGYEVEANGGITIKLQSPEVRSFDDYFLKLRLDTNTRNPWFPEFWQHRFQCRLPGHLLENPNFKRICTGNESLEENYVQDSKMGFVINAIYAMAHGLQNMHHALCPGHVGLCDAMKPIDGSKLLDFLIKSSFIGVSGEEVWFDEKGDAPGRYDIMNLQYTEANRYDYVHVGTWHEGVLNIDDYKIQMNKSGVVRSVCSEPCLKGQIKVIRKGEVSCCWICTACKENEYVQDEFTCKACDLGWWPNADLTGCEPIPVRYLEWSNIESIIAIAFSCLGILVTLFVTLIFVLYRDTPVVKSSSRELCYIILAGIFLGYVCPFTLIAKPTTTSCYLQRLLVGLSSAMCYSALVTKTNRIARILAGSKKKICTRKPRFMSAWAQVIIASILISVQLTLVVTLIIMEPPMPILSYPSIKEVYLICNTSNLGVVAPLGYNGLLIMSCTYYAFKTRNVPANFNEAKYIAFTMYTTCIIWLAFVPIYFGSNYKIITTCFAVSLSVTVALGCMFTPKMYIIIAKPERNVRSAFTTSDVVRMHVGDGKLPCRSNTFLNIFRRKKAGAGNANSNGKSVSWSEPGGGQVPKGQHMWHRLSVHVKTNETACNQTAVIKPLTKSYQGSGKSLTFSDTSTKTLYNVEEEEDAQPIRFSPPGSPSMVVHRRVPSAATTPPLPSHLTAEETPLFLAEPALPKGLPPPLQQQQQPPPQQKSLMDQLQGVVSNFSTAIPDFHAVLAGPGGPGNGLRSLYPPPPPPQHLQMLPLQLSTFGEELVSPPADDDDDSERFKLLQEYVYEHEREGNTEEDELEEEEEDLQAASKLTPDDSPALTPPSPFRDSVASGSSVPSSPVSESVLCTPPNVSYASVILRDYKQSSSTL

IC50 [1] [nM]	IC50 [2] [nM]	half-life [3] [min]	clearance [4] [mL/min/kg]	SMILES
0.56				CO[C@H]1CC[C@@H](C(=O)c2ccc3nc4c(cc3c2)CCC4)CC1
9				CCc1cc2cc(C(=O)[C@H]3CC[C@@H](OC)CC3)ccc2nc1F
> 10000	230			CCc1cc2cc(C(=O)CCc3ccccc3)ccc2nc1C
160	85			O=C(CCc1ccccc1)c1ccc2nc3c(cc2c1)CCCO3
	8300			O=C(Cc1ccccc1)c1ccc2cc3c(nc2c1)OCCC3
	435			CCc1cc2cc(C(=O)Cc3cccc(OC)c3)ccc2nc1C
29				CO[C@H]1CC[C@@H](C(=O)c2ccc3nc4c(cc3c2)CCCN4C)CC1
3				CCCc1ccc2cc(C(=O)[C@H]3CC[C@@H](OC)CC3)ccc2n1
18	80			CO[C@H]1CC[C@@H](C(=O)c2ccc3nc4c(cc3c2)CCCCC4)CC1
16	125			C[C@H]1CC[C@@H](C(=O)c2ccc3nc4c(cc3c2)CCCCC4)CC1
	> 10000			CCc1cc2cc(C(=O)Cc3ccc(OC)c(OC)c3)ccc2nc1C
80				CCc1cc2cc(C(=O)C3CCC(O)CC3)ccc2nc1C (configuration not stated)
	3310			CCc1cc2cc(C(=O)C3CCC(OC)CC3)ccc2nc1-c1cccs1 (configuration not stated)
2	2			CO[C@H]1CC[C@@H](C(=O)c2ccc3nc4c(cc3c2)CCS4)CC1
51	10			CCc1cc2cc(C(=O)Cc3ccccc3)ccc2nc1C
106	45			CO[C@H]1CC[C@@H](C(=O)c2ccc3nc4c(cc3c2)CCCO4)CC1 (stereo in doubt; form 2)
14	6			O=C(Cc1ccccc1)c1ccc2nc3c(cc2c1)CCCO3
0.55	3	19.2	91.7	CO[C@H]1CC[C@@H](C(=O)c2ccc3nc4c(cc3c2)CCCO4)CC1 (stereo in doubt; form 1)
74	7			O=C(Cc1ccsc1)c1ccc2nc3c(cc2c1)CCCO3
450	45			CCc1cc2cc(C(=O)[C@H]3CC[C@@H](OC)CC3)ccc2n2nnnc12
	> 10000			CCc1cc2cc(C(=O)C3CCC(OC)CC3)ccc2nc1-c1nccs1 (configuration not stated)
	126			CCc1cc2cc(C(=O)C34CC5CC(CC(C5)C3)C4)ccc2nc1C
8				CCc1cc2cc(C(=O)C3CCC(OC)CC3)ccc2nc1CC (stereo in doubt; cis)
	645			CCc1cc2cc(C(=O)Cc3ccc(N(C)C)cc3)ccc2nc1C
